Experimental data: ChEMBL document CHEMBL4020824, “Discovery of Potent and Orally Bioavailable Dihydropyrazole GPR40 Agonists” (J Med Chem, 2018)
One block for each compound: values may come before it. Calls of active or inactive are those of the source. The calls are words filed in the database; no cut-off is given here.

Experiments:
[1] = biological target: T1, Free fatty acid receptor 1 (Homo sapiens, UniProt O14842); assay: Agonist activity at human GPR40 expressed in CHOA12 cells assessed as induction of Ca2+ mobilization by FLIPR assay; format: functional, cell-based
T1 sequence (O14842 whole entry): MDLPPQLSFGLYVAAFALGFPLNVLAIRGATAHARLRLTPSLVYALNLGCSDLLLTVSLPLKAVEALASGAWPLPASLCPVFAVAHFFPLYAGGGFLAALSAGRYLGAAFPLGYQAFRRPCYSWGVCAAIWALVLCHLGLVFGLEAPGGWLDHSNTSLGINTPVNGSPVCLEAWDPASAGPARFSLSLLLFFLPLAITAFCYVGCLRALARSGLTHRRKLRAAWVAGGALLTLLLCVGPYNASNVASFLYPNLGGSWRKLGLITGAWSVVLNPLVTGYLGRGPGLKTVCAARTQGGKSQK

[2] = biological target: T2, Peroxisome proliferator-activated receptor gamma (Homo sapiens, UniProt P37231); assay: Agonist activity at PPARgamma (unknown origin)
T2 sequence (P37231 whole entry): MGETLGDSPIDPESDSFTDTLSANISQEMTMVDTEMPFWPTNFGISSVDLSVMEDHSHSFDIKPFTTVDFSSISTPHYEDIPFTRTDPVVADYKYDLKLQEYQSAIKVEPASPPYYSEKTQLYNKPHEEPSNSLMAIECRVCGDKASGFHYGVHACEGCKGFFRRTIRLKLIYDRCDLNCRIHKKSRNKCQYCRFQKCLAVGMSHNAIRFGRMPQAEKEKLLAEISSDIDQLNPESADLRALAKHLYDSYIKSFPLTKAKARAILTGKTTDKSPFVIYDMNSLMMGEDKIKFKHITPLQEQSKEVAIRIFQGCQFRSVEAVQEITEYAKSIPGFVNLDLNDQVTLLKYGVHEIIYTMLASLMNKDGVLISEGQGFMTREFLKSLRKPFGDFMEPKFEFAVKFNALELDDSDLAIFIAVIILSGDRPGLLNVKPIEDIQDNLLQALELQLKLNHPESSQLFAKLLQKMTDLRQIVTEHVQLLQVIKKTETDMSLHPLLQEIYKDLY

[3] = biological target: T1, Free fatty acid receptor 1; assay: Agonist activity at human GPR40 expressed in CHOA12 cells assessed as induction of Ca2+ mobilization at 8.3 uM by FLIPR assay relative to compound 2; format: functional, cell-based
[4] = Half life in cynomolgus monkey at 0.5 mg/kg, iv administered as single dose measured up to 24 hrs post dose by LC-MS/MS analysis; format: ADME, organism-based, Macaca fascicularis; details: in vivo
[5] = Cmax in Sprague-Dawley rat at 3 mg/kg, po administered as single dose measured up to 24 hrs post dose by LC-MS/MS analysis; format: ADME, organism-based; set-up: dose 3 mg/kg, route oral; details: in vivo
[6] = Clearance in cynomolgus monkey at 0.5 mg/kg, iv administered as single dose measured up to 24 hrs post dose by LC-MS/MS analysis; format: ADME, organism-based, Macaca fascicularis; details: in vivo
[7] = Volume of distribution at steady state in CD1 mouse at 1 mg/kg, iv via bolus dose or 1 mg/kg, po administered as single dose measured up to 24 hrs post dose by LC-MS/MS analysis; format: ADME, organism-based; details: in vivo, read-out: Vdss
[8] = (§1) Stability in human liver microsomes assessed as parent compound remaining at 1 to 3 uM incubated for 20 mins in presence NADPH measured up to 90 mins by LC/MS/MS analysis; format: ADME, microsome; details: liver microsomes, read-out: Stability
In short: (§2)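 Human or rat liver microsomal incubations. The read-outs were % parent remaining, % D-ring dealkylation metabolites, % GSH adducts, and half-life (min). The metabolites followed were CYP450-mediated oxidative de-alkylation products (phenols) and GSH conjugates.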

[9] = Volume of distribution at steady state in Sprague-Dawley rat at 1 mg/kg, iv administered as single dose measured up to 24 hrs post dose by LC-MS/MS analysis; format: ADME, organism-based; details: in vivo, read-out: Vdss
[10] = Half life in Sprague-Dawley rat at 1 mg/kg, iv administered as single dose measured up to 24 hrs post dose by LC-MS/MS analysis; format: ADME, organism-based; details: in vivo
[11] = Volume of distribution at steady state in cynomolgus monkey at 0.5 mg/kg, iv administered as single dose measured up to 24 hrs post dose by LC-MS/MS analysis; format: ADME, organism-based, Macaca fascicularis; details: in vivo, read-out: Vdss
[12] = Clearance in Sprague-Dawley rat at 1 mg/kg, iv administered as single dose measured up to 24 hrs post dose by LC-MS/MS analysis; format: ADME, organism-based; details: in vivo
[13] = Clearance in Beagle dog at 0.5 mg/kg, iv administered as single dose measured up to 24 hrs post dose by LC-MS/MS analysis; format: ADME, organism-based, Canis lupus familiaris; details: in vivo
[14] = Half life in Beagle dog at 0.5 mg/kg, iv administered as single dose measured up to 24 hrs post dose by LC-MS/MS analysis; format: ADME, organism-based, Canis lupus familiaris; details: in vivo
[15] = Clearance in CD1 mouse at 1 mg/kg, iv administered as bolus dose or 1 mg/kg, po administered as single dose measured up to 24 hrs post dose by LC-MS/MS analysis; format: ADME, organism-based; details: in vivo
[16] = (§3) Stability in rat liver microsomes assessed as parent compound remaining at 1 to 3 uM incubated for 20 mins in presence NADPH measured up to 90 mins by LC/MS/MS analysis; format: ADME, microsome; details: liver microsomes, read-out: Stability; in short: as §2
[17] = Half life in CD1 mouse at 1 mg/kg, iv administered as bolus dose or 1 mg/kg, po administered as single dose measured up to 24 hrs post dose by LC-MS/MS analysis; format: ADME, organism-based; details: in vivo
[18] = (§4) Half life in human liver microsomes at 1 to 3 uM incubated for 20 mins in presence NADPH measured up to 90 mins by LC/MS/MS analysis; format: ADME, microsome; details: liver microsomes
[19] = Tmax in Sprague-Dawley rat at 3 mg/kg, po administered as single dose measured up to 24 hrs post dose by LC-MS/MS analysis; format: ADME, organism-based; details: in vivo
[20] = Oral bioavailability in Sprague-Dawley rat at 3 mg/kg administered via gavage as single dose measured up to 24 hrs post dose by LC-MS/MS analysis; format: ADME, organism-based; details: in vivo
[21] = Volume of distribution at steady state in Beagle dog at 0.5 mg/kg, iv administered as single dose measured up to 24 hrs post dose by LC-MS/MS analysis; format: ADME, organism-based, Canis lupus familiaris; details: in vivo, read-out: Vdss
[22] = (§5) Half life in rat liver microsomes at 1 to 3 uM incubated for 20 mins in presence NADPH measured up to 90 mins by LC/MS/MS analysis; format: ADME, microsome; details: liver microsomes
Liver [23] = assay: (§6) Drug level in human liver microsomes treated with 2-((4S,5S)-1-(4-(((3R,4R)-1-(5-Chloro-2-methoxypyridin-4-yl)-3-methylpiperidin-4-yl)oxy)phenyl)-4-methyl-3-(trifluoromethyl)-4,5-dihydro-1H-pyrazol-5-yl)acetic acid at 1 to 3 uM incubated for 20 mins in presence of NADPH measured after 90 mins by LC/MS/MS analysis; format: ADME, microsome; in short: as §2
Liver [24] = assay: as §6, with “rat” for “human”; format: ADME, microsome; in short: as §2
[25] = Cmax in C57BL6 mouse at 3 mg/kg, po administered as single dose via gavage measured up to 24 hrs post dose by LC-MS/MS analysis; format: ADME, organism-based; set-up: dose 3 mg/kg, route oral; details: in vivo
[26] = Volume of distribution at steady state in cynomolgus monkey at 0.2 mg/kg, iv administered as single dose measured up to 24 hrs post dose by LC-MS/MS analysis; format: ADME, organism-based, Macaca fascicularis; details: in vivo, read-out: Vdss
Liver [27] = assay: as §1; format: ADME, microsome; details: microsomes, 20 min, 3 µM; in short: as §2
[28] = Clearance in cynomolgus monkey at 0.2 mg/kg, iv administered as single dose measured up to 24 hrs post dose by LC-MS/MS analysis; format: ADME, organism-based, Macaca fascicularis; details: in vivo
Liver [29] = assay: as §3; format: ADME, microsome; details: microsomes, 20 min, 3 µM; in short: as §2
[30] = Oral bioavailability in cynomolgus monkey at 0.5 mg/kg administered via gavage as single dose measured up to 24 hrs post dose by LC-MS/MS analysis; format: ADME, organism-based, Macaca fascicularis; details: in vivo
[31] = Tmax in cynomolgus monkey at 0.5 mg/kg, po administered as single dose measured up to 24 hrs post dose by LC-MS/MS analysis; format: ADME, organism-based, Macaca fascicularis; details: in vivo
Liver [32] = assay: as §4; format: ADME, microsome; details: microsomes, 20 min, 3 µM
[33] = Cmax in cynomolgus monkey at 0.5 mg/kg, po administered as single dose measured up to 24 hrs post dose by LC-MS/MS analysis; format: ADME, organism-based, Macaca fascicularis; set-up: dose 0.5 mg/kg, route oral; details: in vivo
[34] = Oral bioavailability in C57BL6 mouse at 3 mg/kg administered as single dose via gavage measured up to 24 hrs post dose by LC-MS/MS analysis; format: ADME, organism-based; details: in vivo
[35] = Tmax in C57BL6 mouse at 3 mg/kg, po administered as single dose measured up to 24 hrs post dose by LC-MS/MS analysis; format: ADME, organism-based; details: in vivo
[36] = Half life in cynomolgus monkey at 0.2 mg/kg, iv administered as single dose measured up to 24 hrs post dose by LC-MS/MS analysis; format: ADME, organism-based, Macaca fascicularis; details: in vivo
Liver [37] = assay: as §5; format: ADME, microsome; details: microsomes, 20 min, 3 µM
Liver [38] = assay: Drug level in rat liver microsomes treated with 2-((4S,5S)-1-(4-(((3R,4R)-1-(5-Ethoxy-2-fluorophenyl)-3-methylpiperidin-4-yl)oxy)phenyl)-4-methyl-3-(trifluoromethyl)-4,5-dihydro-1H-pyrazol-5-yl)acetic acid at 1 to 3 uM incubated for 20 mins in presence of NADPH measured after 90 mins by LC/MS/MS analysis; format: ADME, microsome; in short: as §2
Liver [39] = assay: Drug level in human liver microsomes treated with 2-((4S,5S)-1-(4-(((3R,4R)-1-(5-Ethoxy-2-fluorophenyl)-3-methylpiperidin-4-yl)oxy)phenyl)-4-methyl-3-(trifluoromethyl)-4,5-dihydro-1H-pyrazol-5-yl)acetic acid at 1 to 3 uM incubated for 20 mins in presence of NADPH measured after 90 mins by LC/MS/MS analysis; format: ADME, microsome; in short: as §2

EC50 [1]: 70 nM
Structure (SMILES): COc1ccc(F)c(N2CC[C@@H](Oc3ccc(N4N=C(C(F)(F)F)[C@@H](C)[C@@H]4CC(=O)O)cc3)[C@H](F)C2)c1

Activity [3]: Active
EC50 [1]: 2830 to 5360 nM
Structure (SMILES): COc1ccc(F)c(N2CCC(Oc3ccc(N4C[C@H](C(F)(F)F)C[C@@H]4CC(=O)O)cc3)C2)c1 (some centres not stated)

half-life [4]: 9.4 h
Cmax [5]: 3200 nM
clearance [6]: 4 mL/min/kg
Vd [7]: 0.7 L/kg
remaining at 20 min, up to 3 µM [8]: 93%
Vd [9]: 0.8 L/kg
half-life [10]: 3.4 h
Vd [11]: 2.2 L/kg
clearance [12]: 5 mL/min/kg
clearance [13]: 2.6 mL/min/kg
half-life [14]: 7.3 h
clearance [15]: 1.6 mL/min/kg
remaining at 20 min, up to 3 µM [16]: 79%
half-life [17]: 3.3 h
half-life [18]: 1.58 h
EC50 [1]: 150 nM
Tmax [19]: 1.7 h
bioavailability [20]: 89%
Vd [21]: 0.6 L/kg
half-life [22]: 0.617 h
Structure (SMILES): CCOc1ccc(F)c(N2CC[C@@H](Oc3ccc(N4N=C(C(F)(F)F)[C@@H](C)[C@@H]4CC(=O)O)cc3)[C@H](F)C2)c1

EC50 [1]: 450 to 720 nM
Structure (SMILES): CCc1ccc(F)c(N2CCC(Oc3ccc(N4N=C(C(F)(F)F)[C@@H](C)[C@@H]4CC(=O)O)cc3)CC2)c1

EC50 [2]: > 50000 nM
Cmax [25]: 3400 nM
Cmax [5]: 1100 nM
Vd [26]: 1.7 L/kg
Vd [7]: 0.8 L/kg
Stability (Liver [27]): 42%
Vd [9]: 0.6 L/kg
half-life [10]: 1.4 h
clearance [28]: 6.6 mL/min/kg
clearance [12]: 17 mL/min/kg
clearance [15]: 6 mL/min/kg
Stability (Liver [29]): 27%
half-life [17]: 1.5 h
bioavailability [30]: 66%
Tmax [31]: 2 h
t1/2 (Liver [32]): 0.8 h
Cmax [33]: 200 nM
EC50 [1]: 110 nM
Tmax [19]: 0.7 h
bioavailability [34]: 96%
bioavailability [20]: 36%
Tmax [35]: 1 h
half-life [36]: 5.3 h
t1/2 (Liver [37]): 0.383 h
Structure (SMILES): COc1ccc(F)c(N2CCC(Oc3ccc(N4N=C(C(F)(F)F)[C@@H](C)[C@@H]4CC(=O)O)cc3)CC2)c1

EC50 [1]: 100 nM
Structure (SMILES): COc1ccc(Cl)c(N2CCC(Oc3ccc(N4N=C(C(F)(F)F)[C@@H](C)[C@@H]4CC(=O)O)cc3)CC2)c1

Drug uptake (Liver [38]): Metabolite_Detected
Drug uptake (Liver [39]): Metabolite_Detected
Structure (SMILES): C[C@@H]1CN(c2cc(O)ccc2F)CC[C@H]1Oc1ccc(N2N=C(C(F)(F)F)[C@@H](C)[C@@H]2CC(=O)O)cc1

Second part, the compound before the results:

Structure (SMILES): COc1ccc(F)c(-c2ccc(Cc3ccc(N4N=C(C(F)(F)F)[C@@H](C)[C@@H]4CC(=O)O)cc3)c(C)c2)c1
EC50 [2]: 2600 nM

Structure (SMILES): C[C@@H]1C(C(F)(F)F)=NN(c2ccc(OC3CCN(c4cccc(F)n4)CC3)cc2)[C@H]1CC(=O)O
EC50 [1]: 390 to 860 nM

Structure (SMILES): CCOc1cc(N2CC[C@@H](Oc3ccc(N4N=C(C(F)(F)F)[C@@H](C)[C@@H]4CC(=O)O)cc3)[C@H](C)C2)c(Cl)cn1
EC50 [1]: 190 to 250 nM

Structure (SMILES): C[C@@H]1CN(c2cc(O)ncc2Cl)CC[C@H]1Oc1ccc(N2N=C(C(F)(F)F)[C@@H](C)[C@@H]2CC(=O)O)cc1
Drug uptake (Liver [23]): Metabolite_Detected
Drug uptake (Liver [24]): Metabolite_Detected

Structure (SMILES): COc1cc(N2CC[C@@H](Oc3ccc(N4N=C(C(F)(F)F)[C@@H](C)[C@@H]4CC(=O)O)cc3)[C@H](F)C2)c(Cl)cn1
EC50 [1]: 180 nM
